# In the library only some 5.3% were active in any assay of this set; here they are far more common.
# CSC inhib: cancer stem cell inhibition; inhibition, % at 7.5 µM; AID 2717; cancer stem cell-like cells viability, luminescence; actives 1.1% (n = 300,000); in the data active = inhibition above about 75%; inconclusive = no clear call, values can overlap the other calls; tested in HMLE shEcad cells
# NALP3 yeast inh: inhibitors of NALP3 inflammasome in yeast; Yeast reconstituted NLRP3/ASC/caspase-1, beta-gal luminescence, 24 h; inhibition, % at 10 µM; actives 0.39% (n = 330,000);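 active = inhibition of 50% or more; inactive = inhibition below 50%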;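 also: plate controls were induced DMSO wells for no effect and uninduced yeast grown without galactose for full effect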
# T cruzi inh: T. cruzi replication inhibition | actives 1.4% (n = 300,000) | T. cruzi beta-gal in NIH3T3, luminescence, 90 h | inhibition, % (no concentration beside the values);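 active = mean inhibition across valid replicates above about 55%, limit read from the data; inconclusive = mean below that limit but half or more replicates reach it; inactive = mean below it, under half of replicates reach it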;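 also: signal also drops with host cell toxicity which is not excluded here; 0% = plate median of DMSO wells and 100% = zero luminescence signal; higher percent means less beta-gal luminescence so fewer parasites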
#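 Assay system: NIH/3T3 host cells with β-galactosidase reporter T. cruzi; input: 5,000 host fibroblasts per well; compound: single 50 nL compound addition per well in DMSO; timing: ≥90 h infection period, 3 h prior cell attachment; measured by: GalScreen β-gal luminescence, detergent lysis, 60 min; evaluation: percent inhibition of parasite-derived β-gal signal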
# Calb FLC: C. albicans growth modulation with fluconazole; C. albicans CaCi-2 (fluconazole-resistant clinical isolate) + fluconazole, Alamar Blue growth, 48 h; growth inhibition, % (test concentration not listed); AID 1979; actives 0.57% (n = 300,000);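 active = growth inhibition above about 58% in most replicates, limit read from the data, passing the limit was not always enough; inconclusive = exactly half the replicates above a set limit; inactive = most replicates below a set limit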;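 also: all wells also contain fluconazole at 8 µg/ml as a sub-toxic cotreatment; 0% = median of DMSO wells and 100% = median of geldanamycin control wells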
# Beta apoptosis: beta cell apoptosis inhibition | protection from apoptosis, % (test concentration not listed) | INS-1E cytokine-induced death, ATP luminescence, 48 h; percent of positive-control rescue, neutral wells zero | actives 0.8% (n = 300,000);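 active = Every replicate reaches about 75%, or at least half do and their mean reaches it too, limit read from the data; inconclusive = At least half of replicates reach the limit but their mean does not; inactive = Under half of replicates reach the limit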;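 also: 0% = cytokine-treated negative control wells and 100% = positive control rescue; higher means more ATP so stronger rescue from cytokine killing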
# Mdm2-MdmX inh: human Mdm2/MdmX binding inhibition; inhibition, % at 8 µM; SaOS-2 split-luciferase Mdm2/MdmX complementation, luminescence; actives 3% (n = 330,000);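 active = inhibition of at least 50% at 8 µM in the primary screen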
# Starred values were filed as active, the others as inactive; ? = inconclusive; . = no result shown.
SMILES,CSC inhib,NALP3 yeast inh,T cruzi inh,Calb FLC,Beta apoptosis,Mdm2-MdmX inh
COC(=O)CSc1nnc2n(-c3ccc(OC)cc3)c(=O)c3c4c(sc3n12)CCCCC4,4.3,1.8,9.9,10.7,-10.1,-19.8
O=C(COc1ccc([N+](=O)[O-])cc1)NNC(=S)NC(=O)c1ccc(Br)cc1,26.3,3.5,2.3,95.4*,-1.2,17.1
CC(=O)OCCn1c2nc(=O)[nH]c(=O)c-2nc2cc(C)c(C)cc21,-5.2,25.4,0.3,1.6,-7.2,20.6
CN(C)/C=N/c1[nH]ncc1C#N,-8.5,10.1,-12.4,-1.1,-3.2,8.3
O=C(/C=C/c1cccnc1)c1ccc([N+](=O)[O-])cc1,6.8,8.9,10.9,-2.7,-4.8,36.0
Cc1ccc2c(c1)C(=O)C(=O)N2CCCOc1ccccc1C,31.6,15.7,5.8,8.0,7.1,29.3
COc1cccc(C(=O)Nc2nnc(-c3ccc(Cl)cc3)o2)c1,62.1,29.1,-6.2,-1.8,-3.1,38.2
Cc1ccc2cc(C=C(C#N)C#N)c(N3CCCCC3)nc2c1,16.6,3.0,-13.2,58.2*,2.5,13.2
Cc1cc2ncn(/N=C/c3ccc([N+](=O)[O-])o3)c2cc1C,15.5,-0.7,60.1*,-4.2,50.2,25.8
COCCNC(=O)c1ccc(CN2CCC(Cc3ccccc3)CC2)cc1,-10.3,-1.8,3.6,-9.3,3.0,-29.9
COCc1cc(=O)[nH]c(N2CCN(c3ccccc3OC)CC2)n1,.,8.0,-18.1,-7.7,.,-1.1
N#CC1=C(N)C(C#N)(C#N)C(c2cccnc2)C2CCCC=C12 (stereo not given),-5.9,10.5,.,12.9,-9.4,26.2
O=C(c1cnc2ccc3ccccc3c2c1)c1cc(F)ccc1O,83.8*,8.9,7.0,-1.5,-3.8,40.0
COc1ccc(C)cc1NC(=O)c1ccc([N+](=O)[O-])cc1[N+](=O)[O-],5.4,16.4,71.1*,8.7,4.8,-0.2
O=C(Nc1cc(Sc2ccccn2)cc([N+](=O)[O-])c1)c1cccc(Cl)c1,50.3,14.0,58.6*,113.3*,10.3,21.9
COc1ccc(C(=O)c2ccc(Cl)cc2)cc1,-1.6,41.5,-9.1,-2.4,0.4,3.1
N/C(=N\OC(=O)c1ccc(Cl)cc1)c1ccc(Cl)cc1,-2.4,32.6,-5.7,12.0,-3.9,11.3
Cc1cccn2c(Nc3ccccc3)c(-c3ccccn3)nc12,-6.4,-20.0,4.7,-8.0,78.2*,-4.5
CC(=O)c1nn(-c2cccc(Br)c2)cc1C(=O)c1ccc(C)cc1,-0.2,6.8,7.9,94.7*,1.4,6.1
C/C(=N\NC(=O)C(C)n1nc(C)c([N+](=O)[O-])c1C)c1ccccc1O (stereo not given),15.3,8.9,27.4,-12.0,91.6*,39.8
Cc1ccc(S(=O)(=O)Cn2nnnc2C(C(C)C)N2CCN(c3nc4ccccc4s3)CC2)cc1 (stereo not given),-11.7,12.5,56.1*,2.0,9.2,12.0
CCOC(=O)CN1C(=O)C(O)(C2CCc3ccccc3C2=O)c2ccccc21 (stereo not given),-1.5,12.1,4.1,-21.3,-2.3,4.3
Cn1c(N)c(C(=O)CSc2nc3ccccc3c(=O)n2CCCN2CCOCC2)c(=O)n(C)c1=O,-0.3,12.8,13.4,8.2,0.1,24.0
COc1ccc(Nc2ncnc3scc(-c4ccc(OC)cc4)c23)cc1,-29.2,11.2,14.4,1.7,-1.9,36.8
c1ccc(-c2c[n+]3c(n2-c2ccccc2)SCC3)cc1,-7.3,6.7,54.5*,1.2,24.0,-3.4
SMILES,CSC inhib,NALP3 yeast inh,T cruzi inh,Calb FLC,Beta apoptosis,Mdm2-MdmX inh
CCN(CC)CCN(C)C(=O)CCc1nnc(-c2ccc(C)s2)o1,4.7,11.0,57.4*,-7.2,-7.8,-24.4
COc1ccc([C@@H]2[C@@H]3C(=O)N(C(C)(C)C)C(=O)[C@@H]3[C@]3(Cc4ccccc4)C(=O)N(c4cccc(Cl)c4)C(=O)N23)cc1,-7.7,1.1,10.3,-8.8,1.8,-9.7
COCC1CCCCN1C(=O)C1CCN(c2nc(-c3ccccc3)nc3c2CCC3)CC1 (stereo not given),-12.6,23.5,7.0,7.0,8.8,29.2
CCn1c(CN2CCN(Cc3ccc(C)cc3)C(CCO)C2)nc2ccccc21 (stereo not given),-6.1,7.9,50.1,?,-9.3,21.6
FC(F)(F)c1ccc(-c2noc(CN3CCCN(C4CCCCC4)CC3)n2)cc1,105.9*,3.1,36.5,5.8,-3.7,28.4
O=[N+]([O-])CC(c1ccccc1)P(=O)(c1ccccc1)c1ccccc1 (stereo not given),5.6,-2.2,-4.6,94.4*,-12.6,11.9
COc1ccc(C(CNC(=O)c2oc3ccc(OC)cc3c2C)N2CCCC2)cc1 (stereo not given),11.9,24.8,17.2,-11.5,-7.1,-15.0

# Screening data from PubChem.
